Assay [1] deals with Small conductance calcium-activated potassium channel protein 3 (Rattus norvegicus) (UniProt P70605). Briefly: Ratio of concentration drug to dequalinium to cause 50% inhibition of SKca channel-mediated after-hypepolarization in rat sympathetic neurons. The class given is cell-based. Conditions: Sympathetic neuron. Summed up: (§1)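 Rat sympathetic neurones (SK3 SKCa), short-term tissue culture. Action potentials evoked by depolarizing current pulses; afterhyperpolarization amplitude measured before, during and after compound applied in external solution at 2–4 concentrations, at least three neurones. Dequalinium reference in each assay. Hill fits with common Hill coefficient and maximum inhibition per assay gave IC50; EMR = test/dequalinium concentration for 50% AHP inhibition, by simultaneous weighted nonlinear least squares.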
Sequence of Small conductance calcium-activated potassium channel protein 3 (Rattus norvegicus) (P70605 whole entry): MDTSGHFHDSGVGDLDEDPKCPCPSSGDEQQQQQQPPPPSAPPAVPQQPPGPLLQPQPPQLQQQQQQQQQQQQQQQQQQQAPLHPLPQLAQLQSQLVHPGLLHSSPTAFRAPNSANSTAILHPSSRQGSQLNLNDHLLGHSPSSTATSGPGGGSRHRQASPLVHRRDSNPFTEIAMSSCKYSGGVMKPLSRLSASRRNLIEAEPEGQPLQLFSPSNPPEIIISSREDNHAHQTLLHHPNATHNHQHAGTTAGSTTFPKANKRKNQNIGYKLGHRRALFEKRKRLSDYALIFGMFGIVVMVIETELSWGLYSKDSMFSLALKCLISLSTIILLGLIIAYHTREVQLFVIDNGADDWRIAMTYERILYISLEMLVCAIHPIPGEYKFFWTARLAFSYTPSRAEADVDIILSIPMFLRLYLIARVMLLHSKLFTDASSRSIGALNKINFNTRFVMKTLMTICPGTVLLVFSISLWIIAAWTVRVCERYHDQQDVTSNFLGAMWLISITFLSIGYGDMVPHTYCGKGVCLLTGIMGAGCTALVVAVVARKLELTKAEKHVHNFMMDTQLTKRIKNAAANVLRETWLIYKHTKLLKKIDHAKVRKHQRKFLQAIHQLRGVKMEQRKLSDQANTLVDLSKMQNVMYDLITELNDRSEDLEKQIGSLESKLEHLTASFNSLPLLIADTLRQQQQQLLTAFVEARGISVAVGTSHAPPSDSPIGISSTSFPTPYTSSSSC

Assay [2] has as its target Small conductance calcium-activated potassium channel protein 3 (Rattus norvegicus, UniProt P70605). As to the kind of experiment: Inhibition of SKca channel-mediated after-hypepolarization in rat sympathetic neurons. The class given is cell-based, Sympathetic neuron. Summed up: as §1

Molecules are shown by their SMILES. pIC50: −log10 of the molar value. Bounds are passed on as bounds.

Sequence of Small conductance calcium-activated potassium channel protein 3 (P70605 whole entry): as above

Regarding `c1ccc2c(NCCCCCN(CCCNc3ccnc4ccccc34)Cc3cc(OCCCNc4ccnc5ccccc45)cc(OCCCNc4ccnc5ccccc45)c3)ccnc2c1`, the EMR in assay [1] stood at 0.23. Besides, the pIC50 in assay [2] is 6.89.
As for `NC(N)=NCc1ccc(/C=C\c2ccc(CN=C(N)N)cc2)cc1`, the pIC50 in assay [2] is 4.60.
Turning to `NCCCCCCCCN(CCCNc1ccnc2ccccc12)C(=O)/C=C/C(=O)NCCCNc1ccnc2ccccc12`, the EMR in assay [1] came to 0.59. In assay [2], the pIC50 was 6.31.
`c1ccc2c(NCCCCCN(CCCNc3ccnc4ccccc34)c3cc(OCCCNc4ccnc5ccccc45)cc(OCCCNc4ccnc5ccccc45)c3)ccnc2c1`: the EMR in assay [1] stood at 0.17. Further, the pIC50 in assay [2] was 7.03.
With `CC[n+]1ccc(NCCCOc2cccc(OCCCNc3cc[n+](CC)c4ccccc34)c2OCCCNc2cc[n+](CC)c3ccccc23)c2ccccc21`, in assay [1], the EMR stood at 0.16. The pIC50 in assay [2] was 7.07.
For `c1ccc2c(NCCCNCc3cc(OCCCNc4ccnc5ccccc45)cc(OCCCNc4ccnc5ccccc45)c3)ccnc2c1`, in assay [1], the EMR was 0.48. Besides, in assay [2], the pIC50 is 6.44.
As for `c1cc2cc(c1)C[n+]1ccc(c3ccccc31)NCc1ccc(cc1)CNc1cc[n+](c3ccccc13)C2`, the EMR in assay [1] came to 0.01.
Regarding `N=C(N)NCc1ccc(/C=C\c2ccc(CNC(=N)N)cc2)cc1`, in assay [1], the EMR turned out to be 59.
In the case of `Nc1cc[n+](CCCC=C(CCCC[n+]2ccc(N)c3ccccc32)CCCC[n+]2ccc(N)c3ccccc32)c2ccccc12`, in assay [1], the EMR is 0.1.
`N=C(N)NCCCNC(=O)/C=C/C(=O)N(CCCNC(=N)N)Cc1ccc(-c2ccc(CN)cc2)cc1`: in assay [1], the EMR amounted to 33. Also, the pIC50 in assay [2] was 4.77.
`c1ccc2c(NCCCNc3cc(OCCCNc4ccnc5ccccc45)cc(OCCCNc4ccnc5ccccc45)c3)ccnc2c1`: the EMR in assay [1] amounted to 0.26. In addition, the negative-log IC50 (pIC50) in assay [2] is 6.66.
As for `c1cc(OCCCNc2ccnc3ccccc23)c(OCCCNc2ccnc3ccccc23)c(OCCCNc2ccnc3ccccc23)c1`, the EMR in assay [1] turned out to be 0.23. Besides, the pIC50 in assay [2] is 6.89.
In the case of `N=C(N)NCCCNC(=O)/C=C\C(=O)N(CCCCCCCCN)CCCNC(=N)N`, in assay [2], the pIC50 was less than 4.52.
Consider `N=C(N)NCCCNC(=O)/C=C/C(=O)N(CCCCCCCCN)CCCNC(=N)N`, for which the pIC50 in assay [2] is 4.57.
As to `c1ccc2c(NCCCOc3ccc(CCNc4ccnc5ccccc45)cc3OCCCNc3ccnc4ccccc34)ccnc2c1`, the EMR in assay [1] was found to be 0.31. For the same molecule, in assay [2], the pIC50 is 6.57.
Regarding `c1ccc2c(c1)c1cc[n+]2CCCCC[n+]2ccc(c3ccccc32)NCCCCCN1`, the EMR in assay [1] came out at 0.003.
Turning to `Cc1cc(N)c2ccccc2[n+]1CCCCCCCCCC[n+]1c(C)cc(N)c2ccccc21`, in assay [1], the EMR amounted to 1.

The values are drawn from ChEMBL document CHEMBL1143731, “Synthesis and pharmacological testing of polyaminoquinolines as blockers of the apamin-sensitive Ca2+-activated K+ channel (SK(Ca))” (Bioorg Med Chem, 2007).
